# pEC50, pIC50: −log10 of the molar value. Like-named read-outs stand apart in the source and are kept apart here.
# Assays:
# P. vivax field isolates = test: ex vivo 48 h schizont maturation assay; type: cell-based
# How it was run: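 Field isolates came from patients at malaria clinics in Timika, Papua, Indonesia, and were tested in a 48 h schizont maturation assay adapted from the WHO microtest at 2% hematocrit. P. falciparum was run in RPMI 1640 with 10% AB+ human serum. P. vivax was run in McCoy's 5A with 20% AB+ human serum.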
# P. falciparum 3D7 = details: cited from earlier work
# [1] = DSM265; cited from earlier work
# [2] = dogs; DSM265; cited from earlier work
# Rabbit DHODH = Rabbit DHODH (Oryctolagus cuniculus, UniProt G1SWF3); details: read-out: Rabbit DHODH IC50; cited from earlier work
# Minipig DHODH = Minipig DHODH (Sus scrofa, UniProt F1S3B0); details: read-out: Minipig DHODH IC50; cited from earlier work
# [3] = across species; DSM265; cited from earlier work
# P. cynomolgi DHODH = P. cynomolgi DHODH (Plasmodium cynomolgi, UniProt K6UE05); details: read-out: P. cynomolgi DHODH IC50; cited from earlier work
# [4] = kinetic solubility in pH 6.5 buffer; type: physicochemical; details: aqueous buffer pH 6.5, pH 6.5
# [5] = system: P. falciparum 3D7A parasites; details: DSM265, cited from earlier work
# Human HepG2 cells = test: cytotoxicity against a human cell line; type: cell-based; details: read-out: HepG2 growth inhibition EC50; 95% CI in parentheses
# P. cynomolgi DHODH, sequence (K6UE05 1-385): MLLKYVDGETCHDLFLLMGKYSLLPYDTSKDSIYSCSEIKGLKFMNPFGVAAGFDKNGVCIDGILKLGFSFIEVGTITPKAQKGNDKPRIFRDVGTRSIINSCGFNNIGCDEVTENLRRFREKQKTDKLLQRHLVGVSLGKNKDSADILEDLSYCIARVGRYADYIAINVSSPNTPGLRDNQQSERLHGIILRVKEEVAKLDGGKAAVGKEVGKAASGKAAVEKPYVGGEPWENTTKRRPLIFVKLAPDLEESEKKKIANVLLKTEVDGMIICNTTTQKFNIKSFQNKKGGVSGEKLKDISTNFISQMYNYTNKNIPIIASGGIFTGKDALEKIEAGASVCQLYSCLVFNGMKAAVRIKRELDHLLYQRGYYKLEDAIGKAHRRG
# Minipig DHODH, sequence (F1S3B0 1-395): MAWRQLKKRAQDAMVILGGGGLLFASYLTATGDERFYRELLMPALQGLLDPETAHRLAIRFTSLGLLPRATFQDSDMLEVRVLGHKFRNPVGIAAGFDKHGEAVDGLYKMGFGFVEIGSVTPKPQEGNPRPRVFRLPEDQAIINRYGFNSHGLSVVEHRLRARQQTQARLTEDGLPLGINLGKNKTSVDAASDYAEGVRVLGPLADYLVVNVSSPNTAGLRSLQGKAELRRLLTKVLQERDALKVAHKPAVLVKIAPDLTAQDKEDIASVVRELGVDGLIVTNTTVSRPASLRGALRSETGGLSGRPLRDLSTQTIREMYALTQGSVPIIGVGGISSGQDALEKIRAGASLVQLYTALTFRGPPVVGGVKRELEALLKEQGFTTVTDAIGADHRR
# Rabbit DHODH, sequence (G1SWF3 1-395): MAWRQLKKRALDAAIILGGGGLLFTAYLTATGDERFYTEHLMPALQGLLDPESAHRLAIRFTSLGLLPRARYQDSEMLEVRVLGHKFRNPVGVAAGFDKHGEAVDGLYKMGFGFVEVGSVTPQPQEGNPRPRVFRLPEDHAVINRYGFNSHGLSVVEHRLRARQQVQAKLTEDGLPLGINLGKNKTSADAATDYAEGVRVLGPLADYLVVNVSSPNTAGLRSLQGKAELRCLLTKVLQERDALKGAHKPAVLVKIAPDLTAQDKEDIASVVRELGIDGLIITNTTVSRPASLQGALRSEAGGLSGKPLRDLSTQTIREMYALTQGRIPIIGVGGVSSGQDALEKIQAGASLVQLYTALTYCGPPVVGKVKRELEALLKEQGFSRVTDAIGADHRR
Compound,sensitivity of P. vivax versus P. falciparum field isolates (P. vivax field isolates),"pEC50 (P. falciparum 3D7; read-out: Pf3D7 EC50, whole cell P. falciparum 3D7, albumax media, 72 h)","pEC50 (P. falciparum 3D7; read-out: unbound EC50, P. falciparum 3D7 in vitro 72 h growth assay, DSM265)",predicted human half-life [1],systemic plasma clearance [2],unbound intrinsic clearance [2],pIC50 (Rabbit DHODH),pIC50 (Minipig DHODH),oral bioavailability [3],pIC50 (P. cynomolgi DHODH),solubility kinetic [4],"pEC50 ([5]; read-out: EC50, 48 h growth assay (PRR), P. falciparum 3D7, 48 h)","pEC50 ([5]; read-out: unbound EC50, P. falciparum 3D7 48 h growth assay (PRR))",pEC50 (Human HepG2 cells)
Cc1cc(Nc2ccc(S(F)(F)(F)(F)F)cc2)n2nc(C(C)(F)F)nc2n1 [DSM265],5 fold,8.37,9.14,100 h,1.2 mL/min/kg,183 mL/min/kg,< 4.00,~4.00,20-70%,7.92,12.5 µg/mL,7.96,8.72,–
"O=C(O)c1[nH]c(=O)[nH]c(=O)c1F [5-fluoroorotate, reference compound]",–,–,–,–,–,–,–,–,–,–,–,–,–,6.11

# Reference: PMC5148661 (ACS infectious diseases, 2016)
